≈ marks a conversion by molar mass, not a printed value.
How the values were obtained:
[1] = Cytotoxicity against human Hep2 cells assessed as cell survival fraction at 5 ug/mL after 24 hrs by trypan blue exclusion method; assay type: cell-based; conditions: HEp-2 cells, read-out: Survival
How it was run: (§1)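 Hep2 cells grown in DMEM + 10% FBS + 1% pen/strep at 37 °C, 5% CO2, used at 60–70% confluency. Exponential-phase cells (1 × 10^5/mL) incubated 24 h with six concentrations (100–0.05), final DMSO ≤0.5%. Controls were cells alone or cells + DMSO, with 1 mM sodium nitroprusside as positive control. Cells scraped off, mixed 1:1 with 0.4% trypan blue and counted on a hemocytometer by two operators. Blue cells were scored dead; results given as % viable cells.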

Staphylococcus warneri = test: Antibacterial activity against Staphylococcus warneri after 18 to 22 hrs by […]; assay type: functional
Klebsiella pneumoniae = test: Antibacterial activity against Klebsiella pneumoniae after 18 to 22 hrs by […]; assay type: functional
[2] = Antiproliferative activity against human Hep2 cells assessed as cell survival fraction at 100 ug/mL after 24 hrs by MTT assay; assay type: cell-based; conditions: HEp-2 cells, read-out: Survival
How it was run: (§2)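 Hep2 (human laryngeal carcinoma) cells maintained in DMEM + 10% FBS + 1% pen/strep, 37 °C, 5% CO2. Seeded in triplicate at 1 × 10^5/well in serum-free medium and exposed 24 h at 37 °C to six compound concentrations (100–0.05). DMSO stock diluted in medium, final DMSO ≤0.5%. MTT reagent added for 2 h at 37 °C, then detergent for 2 h at RT in the dark. Read as OD550 minus OD650.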

[3] = Cytotoxicity against human Hep2 cells assessed as cell survival fraction at 100 ug/mL after 24 hrs by trypan blue exclusion method; assay type: cell-based; conditions: HEp-2 cells, read-out: Survival; how it was run: as §1
Proteus vulgaris = test: Antibacterial activity against Proteus vulgaris after 18 to 22 hrs by […]; assay type: functional
Klebsiella aerogenes = test: Antibacterial activity against Enterobacter aerogenes after 18 to 22 hrs by […]; assay type: functional
Escherichia coli = test: Antibacterial activity against Escherichia coli after 18 to 22 hrs by […]; assay type: functional
[4] = Antiproliferative activity against human Hep2 cells assessed as cell survival fraction at 5 ug/mL after 24 hrs by MTT assay; assay type: cell-based; conditions: HEp-2 cells, read-out: Survival; how it was run: as §2
HEp-2 [5] = test: Antiproliferative activity against human Hep2 cells assessed as cell survival fraction after 24 hrs by MTT assay; assay type: cell-based; conditions: HEp-2, 24 h
How it was run: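 Hep2 laryngeal carcinoma cells seeded in triplicate at 1 × 10^5/well in serum-free DMEM. Exposed 24 h at 37 °C, 5% CO2, to six concentrations ([…]); DMSO ≤0.5%. MTT reagent added for 2 h at 37 °C, then detergent for 2 h at room temperature in the dark. OD550 minus OD650 read. EC50 from ≥3 independent experiments.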

Nakaseomyces glabratus = test: Antifungal activity against 4 strains of Candida glabrata after 24 hrs by […]; assay type: functional
Pichia kudriavzevii = test: Antifungal activity against 3 strains of Candida krusei after 24 hrs by […]; assay type: functional
Enterococcus faecalis = test: Antibacterial activity against Enterococcus faecalis after 18 to 22 hrs by […]; assay type: functional
Candida albicans = test: Antifungal activity against 10 strains of Candida albicans after 24 hrs by […]; assay type: functional
[6] = Antiproliferative activity against human Hep2 cells assessed as cell survival fraction at 10 ug/mL after 24 hrs by MTT assay; assay type: cell-based; conditions: HEp-2 cells, read-out: Survival; how it was run: as §2
[Candida] sake = Antifungal activity against 2 strains of Candida sake after 24 hrs by […]; assay type: functional; conditions: Fermentozyma sake
[7] = Cytotoxicity against human Hep2 cells assessed as cell survival fraction at 50 ug/mL after 24 hrs by trypan blue exclusion method; assay type: cell-based; conditions: HEp-2 cells, read-out: Survival; how it was run: as §1
[8] = Antiproliferative activity against human Hep2 cells assessed as cell survival fraction at 50 ug/mL after 24 hrs by MTT assay; assay type: cell-based; conditions: HEp-2 cells, read-out: Survival; how it was run: as §2
[9] = Antiproliferative activity against human Hep2 cells assessed as cell survival fraction at 0.05 ug/mL after 24 hrs by MTT assay; assay type: cell-based; conditions: HEp-2 cells, read-out: Survival; how it was run: as §2
Candida tropicalis = test: Antifungal activity against 4 strains of Candida tropicalis after 24 hrs by […]; assay type: functional
[10] = Antiproliferative activity against human Hep2 cells assessed as cell survival fraction at 0.5 ug/mL after 24 hrs by MTT assay; assay type: cell-based; conditions: HEp-2 cells, read-out: Survival; how it was run: as §2
[11] = Cytotoxicity against human Hep2 cells assessed as cell survival fraction at 0.05 ug/mL after 24 hrs by trypan blue exclusion method; assay type: cell-based; conditions: HEp-2 cells, read-out: Survival; how it was run: as §1
Streptococcus pyogenes = test: Antibacterial activity against Streptococcus pyogenes after 18 to 22 hrs by […]; assay type: functional
[12] = Cytotoxicity against human Hep2 cells assessed as cell survival fraction at 0.5 ug/mL after 24 hrs by trypan blue exclusion method; assay type: cell-based; conditions: HEp-2 cells, read-out: Survival; how it was run: as §1
Staphylococcus aureus = test: Antibacterial activity against Staphylococcus aureus after 18 to 22 hrs by […]; assay type: functional
Candida parapsilosis = test: Antifungal activity against 4 strains of Candida parapsilosis after 24 hrs by […]; assay type: functional; conditions: Lodderomyces parapsilosis
[13] = Cytotoxicity against human Hep2 cells assessed as cell survival fraction at 10 ug/mL after 24 hrs by trypan blue exclusion method; assay type: cell-based; conditions: HEp-2 cells, read-out: Survival; how it was run: as §1
HEp-2 [14] = test: Cytotoxicity against human Hep2 cells assessed as cell survival fraction after 24 hrs by trypan blue exclusion method; assay type: cell-based; conditions: HEp-2, 24 h
How it was run: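 Hep2 cells in DMEM with 10% FBS and 1% penicillin-streptomycin, at 37 °C, 5% CO2, grown to 60–70% confluency. Seeded at 1 × 10^5/mL and exposed 24 h to six concentrations ([…]); DMSO ≤0.5%. Controls were cells alone, cells with DMSO, and 1 mM nitroprusside. Scraped cells mixed 1:1 with 0.4% trypan blue; blue cells counted as dead by hemocytometer, two operators. EC50 from ≥3 independent experiments.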

SMILES	viability at 24 h, 5 ug/mL [1] [%]	MIC (Staphylococcus warneri) [µg/mL]	viability at 24 h, 100 ug/mL [2] [%]	viability at 24 h, 100 ug/mL [3] [%]	viability at 24 h, 5 ug/mL [4] [%]	EC50 (HEp-2 [5]) [µg/mL]	MIC (Nakaseomyces glabratus) [µg/mL]	MIC (Pichia kudriavzevii) [µg/mL]	MIC (Candida albicans) [µg/mL]	viability at 24 h, 10 ug/mL [6] [%]	MIC ([Candida] sake) [µg/mL]	viability at 24 h, 50 ug/mL [7] [%]	viability at 24 h, 50 ug/mL [8] [%]	viability at 24 h, 0.05 ug/mL [9] [%]	MIC (Candida tropicalis) [µg/mL]	viability at 24 h, 0.5 ug/mL [10] [%]	viability at 24 h, 0.05 ug/mL [11] [%]	viability at 24 h, 0.5 ug/mL [12] [%]	MIC (Candida parapsilosis) [µg/mL]	viability at 24 h, 10 ug/mL [13] [%]	other results
CCC/C(C)=N/Nc1nc(-c2ccc(I)cc2)cs1	65	32 (≈ 83.1 µM)	0	60	72	45 (≈ 117 µM)	2 (≈ 5.19 µM)	4 (≈ 10.4 µM)	0.25 (≈ 0.649 µM)	68	32 (≈ 83.1 µM)	63	62	100	0.5 (≈ 1.3 µM)	98	92	75	2 (≈ 5.19 µM)	60	MIC (Klebsiella pneumoniae): 32 µg/mL (≈ 83.1 µM); MIC (Proteus vulgaris): > 128 µg/mL; MIC (Klebsiella aerogenes): > 128 µg/mL; MIC (Escherichia coli): > 128 µg/mL; MIC (Enterococcus faecalis): 32 µg/mL (≈ 83.1 µM); MIC (Streptococcus pyogenes): 4 µg/mL (≈ 10.4 µM); MIC (Staphylococcus aureus): 32 µg/mL (≈ 83.1 µM)
CCC(CC)=NNc1nc(-c2ccc(I)cc2)cs1	80	32 (≈ 83.1 µM)	10	58	90	50 (≈ 130 µM)	2 (≈ 5.19 µM)	256 (≈ 664 µM)	0.25 (≈ 0.649 µM)	90	256 (≈ 664 µM)	63	45	95	0.5 (≈ 1.3 µM)	92	92	85	2 (≈ 5.19 µM)	67	MIC (Klebsiella pneumoniae): 16 µg/mL (≈ 41.5 µM); MIC (Proteus vulgaris): 32 µg/mL (≈ 83.1 µM); MIC (Klebsiella aerogenes): 16 µg/mL (≈ 41.5 µM); MIC (Escherichia coli): 32 µg/mL (≈ 83.1 µM); MIC (Enterococcus faecalis): 32 µg/mL (≈ 83.1 µM); MIC (Streptococcus pyogenes): 32 µg/mL (≈ 83.1 µM); MIC (Staphylococcus aureus): > 128 µg/mL
CCCCC/C(C)=N/Nc1nc(-c2ccc(I)cc2)cs1	90	32 (≈ 77.4 µM)	0	33	90	42 (≈ 102 µM)	2 (≈ 4.84 µM)	2 (≈ 4.84 µM)	0.25 (≈ 0.605 µM)	89	32 (≈ 77.4 µM)	42	22	100	0.5 (≈ 1.21 µM)	100	98	95	2 (≈ 4.84 µM)	83	MIC (Klebsiella pneumoniae): > 128 µg/mL; MIC (Proteus vulgaris): > 128 µg/mL; MIC (Klebsiella aerogenes): > 128 µg/mL; MIC (Escherichia coli): > 128 µg/mL; MIC (Enterococcus faecalis): 32 µg/mL (≈ 77.4 µM); MIC (Streptococcus pyogenes): 8 µg/mL (≈ 19.4 µM); EC50 (HEp-2 [14]): 62 µg/mL (≈ 150 µM); MIC (Staphylococcus aureus): 32 µg/mL (≈ 77.4 µM)
CC1CCC/C1=N\Nc1nc(-c2ccc(I)cc2)cs1 (centres undefined)	67	32 (≈ 80.5 µM)	6	0	60	30 (≈ 75.5 µM)	2 (≈ 5.03 µM)	2 (≈ 5.03 µM)	0.25 (≈ 0.629 µM)	36	32 (≈ 80.5 µM)	0	12	100	0.5 (≈ 1.26 µM)	90	92	89	2 (≈ 5.03 µM)	70	MIC (Klebsiella pneumoniae): > 128 µg/mL; MIC (Proteus vulgaris): 32 µg/mL (≈ 80.5 µM); MIC (Klebsiella aerogenes): > 128 µg/mL; MIC (Escherichia coli): 32 µg/mL (≈ 80.5 µM); MIC (Enterococcus faecalis): 32 µg/mL (≈ 80.5 µM); MIC (Streptococcus pyogenes): 8 µg/mL (≈ 20.1 µM); EC50 (HEp-2 [14]): 30 µg/mL (≈ 75.5 µM); MIC (Staphylococcus aureus): 32 µg/mL (≈ 80.5 µM)
CC1CC/C(=N\Nc2nc(-c3ccc(I)cc3)cs2)C1 (centres undefined)	83	32 (≈ 80.5 µM)	10	0	92	50 (≈ 126 µM)	2 (≈ 5.03 µM)	2 (≈ 5.03 µM)	0.25 (≈ 0.629 µM)	90	4 (≈ 10.1 µM)	69	28	100	0.5 (≈ 1.26 µM)	100	95	92	2 (≈ 5.03 µM)	88	MIC (Klebsiella pneumoniae): > 128 µg/mL; MIC (Proteus vulgaris): 32 µg/mL (≈ 80.5 µM); MIC (Klebsiella aerogenes): 32 µg/mL (≈ 80.5 µM); MIC (Escherichia coli): 32 µg/mL (≈ 80.5 µM); MIC (Enterococcus faecalis): 32 µg/mL (≈ 80.5 µM); MIC (Streptococcus pyogenes): 32 µg/mL (≈ 80.5 µM); EC50 (HEp-2 [14]): 51 µg/mL (≈ 128 µM); MIC (Staphylococcus aureus): 32 µg/mL (≈ 80.5 µM)
C/C(=N\Nc1nc(-c2ccc(I)cc2)cs1)c1ccncc1	66	8 (≈ 19 µM)	0	0	58	25 (≈ 59.5 µM)	2 (≈ 4.76 µM)	2 (≈ 4.76 µM)	0.25 (≈ 0.595 µM)	35	4 (≈ 9.52 µM)	37	10	95	0.5 (≈ 1.19 µM)	95	90	85	2 (≈ 4.76 µM)	30	MIC (Klebsiella pneumoniae): > 128 µg/mL; MIC (Proteus vulgaris): 16 µg/mL (≈ 38.1 µM); MIC (Klebsiella aerogenes): > 128 µg/mL; MIC (Escherichia coli): 16 µg/mL (≈ 38.1 µM); MIC (Enterococcus faecalis): 4 µg/mL (≈ 9.52 µM); MIC (Streptococcus pyogenes): 4 µg/mL (≈ 9.52 µM); EC50 (HEp-2 [14]): 30 µg/mL (≈ 71.4 µM); MIC (Staphylococcus aureus): 8 µg/mL (≈ 19 µM)
Ic1ccc(-c2csc(N/N=C/c3cccc4ccccc34)n2)cc1	80	> 128	2	0	78	35 (≈ 76.9 µM)	2 (≈ 4.39 µM)	64 (≈ 141 µM)	0.25 (≈ 0.549 µM)	80	64 (≈ 141 µM)	39	5	95	0.5 (≈ 1.1 µM)	80	90	80	2 (≈ 4.39 µM)	73	MIC (Klebsiella pneumoniae): 16 µg/mL (≈ 35.1 µM); MIC (Proteus vulgaris): 16 µg/mL (≈ 35.1 µM); MIC (Klebsiella aerogenes): 16 µg/mL (≈ 35.1 µM); MIC (Escherichia coli): 16 µg/mL (≈ 35.1 µM); MIC (Enterococcus faecalis): 32 µg/mL (≈ 70.3 µM); MIC (Streptococcus pyogenes): 32 µg/mL (≈ 70.3 µM); EC50 (HEp-2 [14]): 40 µg/mL (≈ 87.8 µM); MIC (Staphylococcus aureus): > 128 µg/mL
Clc1ccccc1C(c1ccccc1)(c1ccccc1)n1ccnc1 [CLOTRIMAZOLE]	70		20	10	82	48 (≈ 139 µM)	0.25 (≈ 0.725 µM)	2 (≈ 5.8 µM)	2 (≈ 5.8 µM)	70	2 (≈ 5.8 µM)	20	32	100	1 (≈ 2.9 µM)	85	100	87	0.5 (≈ 1.45 µM)	68	EC50 (HEp-2 [14]): 40 µg/mL (≈ 116 µM)

— ChEMBL document CHEMBL2034842, “Synthesis, anti-Candida activity, and cytotoxicity of new (4-(4-iodophenyl)thiazol-2-yl)hydrazine derivatives” (Eur J Med Chem, 2012)
